Laboratory results from ChEMBL document CHEMBL4689842, “EUbOPEN Chemogenomics Library wave 1” (2021).

Columns and labels:
[1] = tested on: Fibroblast; assay: Multiplex assay against human fibroblast; type: toxicity, cell-based
Method in brief: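 With compound added, live cells were imaged on a CQ1 microscope at 37°C and 5% CO2; staining with Hoechst33342, BioTracker Green Microtubule Cytoskeleton Dye, MitoTracker Red and Annexin V Alexa Fluor 680 had been done at seeding. The CellPathfinder machine-learning gating scheme split cells into Hoechst high-intensity objects or normal cells, normal cells into healthy, pyknosed or fragmented nuclei, and pyknosed cells into mitotic or apoptotic. The tubulin, mitochondrial-mass and membrane-permeability phenotypes are per cents of healthy-nucleus cells.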

[2] = tested on: U2OS; assay: Incucyte cell viability with U2OS; type: toxicity, cell-based; details: human, 10 µM, compound concentration 10 uM; note: filed as whole numbers so only -1 and 0 and 1 occur
[3] = 24 h, 1 µM, compound concentration 1 uM, replicate 2
[4] = 24 h, 10 µM, compound concentration 10 uM, replicate 1
[5] = 24 h, 10 µM, compound concentration 10 uM, replicate 2
[6] = 48 h, 1 µM, compound concentration 1 uM, replicate 1
[7] = 48 h, 1 µM, compound concentration 1 uM, replicate 2
[8] = 48 h, 10 µM, compound concentration 10 uM, replicate 1
[9] = 48 h, 10 µM, compound concentration 10 uM, replicate 2

In the case of `CC(C)c1cc(Nc2nc(N3CCC[C@H](N)C3)ncc2C(N)=O)cc(C(C)C)n1`, the “Population Tubulin-Different-Phenotype (%)” value [1, 3] is reported as 94%, the “Total Cell Count” value [1, 3] is reported as 77 and the “Population Apoptotic (%)” value [1, 4] is reported as 63%. For the same compound, the “Population Fragmented Nuclei (%)” value [1, 4] was 26%, the “Population Healthy Nuclei (%)” value [1, 4] was 42% and the “Population Hoechst High Intensity Objects (%)” value [1, 4] was 25%. The “Population Membrane Permeable-Phenotype (%)” value [1, 4] was 17%, the “Population Mitochondria Different-Phenotype (%)” value [1, 4] was 44% and the “Population Mitotic Cells (%)” value [1, 4] was 36%. The “Population Normal (%)” value [1, 4] was 75%, the “Population Pyknosed Nuclei (%)” value [1, 4] was 31% and the “Population Tubulin-Different-Phenotype (%)” value [1, 4] was 82%. The “Total Cell Count” value [1, 4] was 92, the “Population Apoptotic (%)” value [1, 5] was 84% and the “Population Fragmented Nuclei (%)” value [1, 5] was 23%. The “Population Healthy Nuclei (%)” value [1, 5] was 23%, the “Population Hoechst High Intensity Objects (%)” value [1, 5] was 17% and the “Population Membrane Permeable-Phenotype (%)” value [1, 5] was 100%. For the same compound, the “Population Mitochondria Different-Phenotype (%)” value [1, 5] was 90%, the “Population Mitotic Cells (%)” value [1, 5] was 16% and the “Population Normal (%)” value [1, 5] was 82%. The “Population Pyknosed Nuclei (%)” value [1, 5] was 53%, the “Population Tubulin-Different-Phenotype (%)” value [1, 5] was 100% and the “Total Cell Count” value [1, 5] was 57. The “Population Apoptotic (%)” value [1, 6] was 70%, the “Population Fragmented Nuclei (%)” value [1, 6] was 29% and the “Population Healthy Nuclei (%)” value [1, 6] was 40%. The “Population Hoechst High Intensity Objects (%)” value [1, 6] was 37%, the “Population Membrane Permeable-Phenotype (%)” value [1, 6] was 34% and the “Population Mitochondria Different-Phenotype (%)” value [1, 6] was 7%. For the same compound, the “Population Mitotic Cells (%)” value [1, 6] was 30%, the “Population Normal (%)” value [1, 6] was 62% and the “Population Pyknosed Nuclei (%)” value [1, 6] was 29%. The “Population Tubulin-Different-Phenotype (%)” value [1, 6] was 68%, the “Total Cell Count” value [1, 6] was 162 and the “Population Apoptotic (%)” value [1, 7] was 42%. For the same compound, the “Population Fragmented Nuclei (%)” value [1, 7] was 33%, the “Population Healthy Nuclei (%)” value [1, 7] was 56% and the “Population Hoechst High Intensity Objects (%)” value [1, 7] was 33%. For the same compound, the “Population Membrane Permeable-Phenotype (%)” value [1, 7] was 9%, the “Population Mitochondria Different-Phenotype (%)” value [1, 7] was 1% and the “Population Mitotic Cells (%)” value [1, 7] was 57%. For the same compound, the “Population Normal (%)” value [1, 7] was 66%, the “Population Pyknosed Nuclei (%)” value [1, 7] was 10% and the “Population Tubulin-Different-Phenotype (%)” value [1, 7] was 58%. For the same compound, the “Total Cell Count” value [1, 7] was 204, the “Population Apoptotic (%)” value [1, 8] was 95% and the “Population Fragmented Nuclei (%)” value [1, 8] was 43%. The “Population Healthy Nuclei (%)” value [1, 8] was 24%, the “Population Hoechst High Intensity Objects (%)” value [1, 8] was 32% and the “Population Membrane Permeable-Phenotype (%)” value [1, 8] was 66%. For the same compound, the “Population Mitochondria Different-Phenotype (%)” value [1, 8] was 13%, the “Population Mitotic Cells (%)” value [1, 8] was 5% and the “Population Normal (%)” value [1, 8] was 67%. The “Population Pyknosed Nuclei (%)” value [1, 8] was 32%, the “Population Tubulin-Different-Phenotype (%)” value [1, 8] was 66% and the “Total Cell Count” value [1, 8] was 92. The “Population Apoptotic (%)” value [1, 9] was 80%, the “Population Fragmented Nuclei (%)” value [1, 9] was 27% and the “Population Healthy Nuclei (%)” value [1, 9] was 38%. For the same compound, the “Population Hoechst High Intensity Objects (%)” value [1, 9] was 31%, the “Population Membrane Permeable-Phenotype (%)” value [1, 9] was 19% and the “Population Mitochondria Different-Phenotype (%)” value [1, 9] was 58%. For the same compound, the “Population Mitotic Cells (%)” value [1, 9] was 19%, the “Population Normal (%)” value [1, 9] was 68% and the “Population Pyknosed Nuclei (%)” value [1, 9] was 33%. For the same compound, the “Population Tubulin-Different-Phenotype (%)” value [1, 9] was 55%, the “Total Cell Count” value [1, 9] was 135 and the “Growth Rate” value ([2]; 0 h, replicate number 1, timepoint 0 hours) was 1. For the same compound, the “Growth Rate” value ([2]; 0 h, replicate number 2, timepoint 0 hours) was 0, the “Growth Rate” value ([2]; 6 h, replicate number 1, timepoint 6 hours) was 0 and the “Growth Rate” value ([2]; 6 h, replicate number 2, timepoint 6 hours) was 1. For the same compound, the “Growth Rate” value ([2]; 12 h, replicate number 1, timepoint 12 hours) was 0, the “Growth Rate” value ([2]; 18 h, replicate number 1, timepoint 18 hours) was 0 and the “Growth Rate” value ([2]; 24 h, replicate number 1, timepoint 24 hours) was 0.
